# Experimental data from different studies.
# Compare with care: the assays were run in different laboratories.
# Target: Interleukin-1 receptor-associated kinase 4 (IRAK4, Homo sapiens, UniProt Q9NWZ3)
# Sequence (Q9NWZ3 1-460, as in one of the studies): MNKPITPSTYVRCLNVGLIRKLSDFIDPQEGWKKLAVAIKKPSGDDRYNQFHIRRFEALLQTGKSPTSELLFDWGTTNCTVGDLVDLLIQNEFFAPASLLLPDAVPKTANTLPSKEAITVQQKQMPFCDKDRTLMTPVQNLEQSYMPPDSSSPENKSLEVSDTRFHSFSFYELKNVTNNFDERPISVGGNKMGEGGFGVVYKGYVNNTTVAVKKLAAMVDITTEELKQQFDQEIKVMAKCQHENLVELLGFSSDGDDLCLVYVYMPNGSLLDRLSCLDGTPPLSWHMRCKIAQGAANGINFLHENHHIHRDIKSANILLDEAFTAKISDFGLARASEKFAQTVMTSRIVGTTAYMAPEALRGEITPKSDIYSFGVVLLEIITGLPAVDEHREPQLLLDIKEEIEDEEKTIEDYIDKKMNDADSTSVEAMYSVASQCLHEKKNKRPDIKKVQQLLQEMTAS
SMILES,test,setting,remaining binding
C[C@H]1CCN(c2nccc(-c3cnn4ncccc34)n2)C1,binding,1 µM,73%
CCS(=O)(=O)c1cc2cc(C[C@@](O)(CC(C)(C)c3ccc(F)cc3C(N)=O)C(F)(F)F)[nH]c2cn1,"cell-free assay, competition with immobilised ligand",1 µM,100%
FC(F)(F)Oc1cccc(-c2cnc3ccc(-c4ccncc4)nn23)c1,"cell-free assay, competition with immobilised ligand",5 µM,1.6%
CCN1CCN(Cc2ccc(C(=O)Nc3ccc(C)c(Oc4ccc5c(c4)CC(=O)N5)c3)cc2C(F)(F)F)CC1,"binding, competition with immobilised ligand",1 µM,84%
O=C(NCCCN1CCOCC1)c1ccc(Nc2ncc(Cl)c(-c3ccc(Cl)s3)n2)cc1,"binding, competition with immobilised ligand",1 µM,75%
O=C1NC(c2ccccn2)Sc2ccccc21 (centres unmarked),"cell-free assay, competition with immobilised ligand",1 µM,100%
COc1cnc(Nc2cccc(S(N)(=O)=O)c2)nc1N1CCN(c2ccccc2)C(=O)C1,"binding, competition with immobilised ligand",1 µM,88%
O=C(Nc1c[nH]nc1C(=O)NC1CCNCC1)c1cc(F)cc(F)c1,"binding, competition with immobilised ligand",1 µM,100%
O=C(Nc1ccc(Oc2ccc(F)cc2)cc1)N1CCc2ncccc2[C@H]1c1ccc(F)cc1,"cell-free assay, competition with immobilised ligand",1 µM,96%
CN(CCCC(F)(F)F)c1nccc(-c2cnn3ncccc23)n1,binding,1 µM,100%
c1cncc(-c2cccc(Nc3nccc(NC4CCCCC4)n3)c2)c1,"binding, competition with immobilised ligand",10 µM,34%
CN(C)c1nccc(-c2cnc3ncccn23)n1,binding,1 µM,74%
O=C(c1ccc(Nc2nccc(-c3cc4ccccc4s3)n2)cc1)N1CCC(N2CCCC2)CC1,"binding, competition with immobilised ligand",1 µM,100%
CN(C)c1ncc(F)c(-c2cnn3ncccc23)n1,binding,1 µM,69%
O=C(O)[C@H]1[C@H](Cn2nnc3ccccc3c2=O)CC[C@@H]1C(=O)c1ccc(OCCC2CCOCC2)cc1,"cell-free assay, competition with immobilised ligand",1 µM,76%
O=C(c1ccc(Nc2ncc(Cl)c(-c3ccc(Cl)s3)n2)cc1)N1CCC(N2CCCC2)CC1,"binding, competition with immobilised ligand",1 µM,60%
CNCc1ccccc1-c1csc([C@H](C)Nc2nc(C)nc3cc(OC)c(OC)cc23)c1,"cell-free assay, competition with immobilised ligand",1 µM,89%
N[C@@H]1CCN(c2nccc(-c3cnn4ncccc34)n2)C1,binding,1 µM,99%
O=C(NCCCC1CCCCC1)c1ccc(CNC(=O)c2cnn(-c3ccccc3)c2C(F)(F)F)cc1,"cell-free assay, competition with immobilised ligand",0.1 µM,100%
Cc1cnn2ncc(-c3ccnc(N(C)C)n3)c2c1,binding,1 µM,100%
